These results are taken from ChEMBL document CHEMBL4028864 (J Med Chem, 2017).

In one series the target is Histone deacetylase 9 (Homo sapiens, UniProt Q9UKV0). The series can be described thus: Inhibition of HDAC9 (unknown origin) at 10 uM in presence of ATP relative to control. In outline:
(§1)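 HDAC enzyme inhibition was run by a contract laboratory.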

The subject of the next series is TAMH. Put plainly: cells. The series is classed as ADME, cell-based. The conditions noted are these: Mus musculus, 24 h.
The target of another series is Histone deacetylase 2 (Homo sapiens, UniProt Q92769). The series can be described thus: Inhibition of C-terminal GST tagged human recombinant HDAC2 (1 to 488 residues) expressed in Baculovirus infected insect cells in presence of ATP. Summed up:
as §1

For series [1], the target named is Histone deacetylase 3/Nuclear receptor corepressor 2 (HDAC3/NCoR2) (Homo sapiens, UniProt O15379). The series can be described thus: Inhibition of human recombinant HDAC3 (1 to 428 residues)/N-terminal GST-tagged NCOR2 (395 to 489 residues) expressed in Baculovirus infected insect cells in presence of ATP. Summed up:
as §1

Another series addresses Histone deacetylase 11 (Homo sapiens, UniProt Q96DB2). The series can be described thus: Inhibition of C-terminal His tagged human recombinant HDAC11 (1 to 347 residues) expressed in Baculovirus infected insect cells in presence of ATP. Summed up: as §1
A further series has as its system PC-3. The series can be described thus: cells. The series is classed as functional, cell-based. As to conditions: Homo sapiens, PC-3, 72 h; call rule not given here.
A short description of series [2]: Volume of distribution at steady state in Wistar rat at 1 mg/kg, iv by LC-MS/MS analysis. As to conditions: in vivo, read-out: Vdss. The series is classed as ADME, organism-based. Summed up: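 Wistar rats given a single 1 mg/kg iv dose. Plasma concentration–time profiles were plotted as mean ± SEM and sampled through 24 h postdose. Values were taken from the iv profile.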

The nature of series [3]: Tmax in Wistar rat at 5 mg/kg, po administered via gavage by LC-MS/MS analysis. The series is classed as ADME, organism-based. As to conditions: in vivo. Summed up: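 Wistar rats given a single 5 mg/kg oral dose. Plasma concentration–time profiles were plotted as mean ± SEM and sampled through 24 h postdose.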
For a further series, the system named is Plasma. Put plainly: Drug uptake in Wistar rat plasma at 5 mg/kg, po administered via gavage or 1 mg/kg, iv after 4 to 24 hrs by LC-MS/MS analysis. The conditions noted are these: in vivo. The series is classed as ADME, organism-based. In outline: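 Wistar rats dosed once at 5 mg/kg po or 1 mg/kg iv. Plasma levels were followed as mean ± SEM over 24 h postdose and checked against the limit of quantitation at each time point.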

Histone deacetylase 11, sequence (Q96DB2 whole entry, the tested form may be a part): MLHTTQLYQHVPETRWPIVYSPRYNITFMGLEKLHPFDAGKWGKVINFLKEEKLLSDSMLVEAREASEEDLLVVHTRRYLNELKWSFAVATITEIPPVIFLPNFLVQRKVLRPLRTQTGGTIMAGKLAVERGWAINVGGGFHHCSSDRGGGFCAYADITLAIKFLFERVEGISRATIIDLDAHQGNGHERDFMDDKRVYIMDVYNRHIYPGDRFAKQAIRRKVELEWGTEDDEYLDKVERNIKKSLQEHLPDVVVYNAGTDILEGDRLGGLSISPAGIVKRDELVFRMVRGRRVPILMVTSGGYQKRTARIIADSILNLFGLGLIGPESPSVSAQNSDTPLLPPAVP
Histone deacetylase 9, sequence (Q9UKV0 whole entry): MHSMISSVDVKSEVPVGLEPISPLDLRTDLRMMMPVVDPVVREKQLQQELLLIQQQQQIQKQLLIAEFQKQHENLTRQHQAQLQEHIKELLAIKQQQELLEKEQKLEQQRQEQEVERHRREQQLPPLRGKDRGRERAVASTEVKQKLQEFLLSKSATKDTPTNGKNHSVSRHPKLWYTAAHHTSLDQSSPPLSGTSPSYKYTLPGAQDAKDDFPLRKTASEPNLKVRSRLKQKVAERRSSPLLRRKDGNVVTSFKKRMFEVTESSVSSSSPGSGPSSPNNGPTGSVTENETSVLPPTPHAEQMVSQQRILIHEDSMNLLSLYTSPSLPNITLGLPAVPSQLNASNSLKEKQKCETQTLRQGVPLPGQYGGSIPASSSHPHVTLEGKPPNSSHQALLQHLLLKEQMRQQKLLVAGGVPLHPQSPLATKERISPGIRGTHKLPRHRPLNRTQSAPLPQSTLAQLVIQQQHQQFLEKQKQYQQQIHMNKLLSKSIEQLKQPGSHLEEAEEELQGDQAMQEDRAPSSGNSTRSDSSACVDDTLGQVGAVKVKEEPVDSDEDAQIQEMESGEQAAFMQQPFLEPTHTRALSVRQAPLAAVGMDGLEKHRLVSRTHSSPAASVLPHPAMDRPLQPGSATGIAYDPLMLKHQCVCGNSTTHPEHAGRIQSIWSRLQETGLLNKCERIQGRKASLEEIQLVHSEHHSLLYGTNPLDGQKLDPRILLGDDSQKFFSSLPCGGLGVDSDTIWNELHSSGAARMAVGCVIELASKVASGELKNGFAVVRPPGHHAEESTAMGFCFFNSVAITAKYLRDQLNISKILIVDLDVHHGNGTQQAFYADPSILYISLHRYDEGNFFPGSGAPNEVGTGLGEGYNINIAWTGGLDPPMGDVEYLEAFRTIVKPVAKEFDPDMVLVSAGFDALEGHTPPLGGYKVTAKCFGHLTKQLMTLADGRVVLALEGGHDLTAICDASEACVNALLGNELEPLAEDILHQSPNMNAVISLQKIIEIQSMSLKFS
Histone deacetylase 3/Nuclear receptor corepressor 2 (HDAC3/NCoR2), sequence (O15379 whole entry, the tested form may be a part): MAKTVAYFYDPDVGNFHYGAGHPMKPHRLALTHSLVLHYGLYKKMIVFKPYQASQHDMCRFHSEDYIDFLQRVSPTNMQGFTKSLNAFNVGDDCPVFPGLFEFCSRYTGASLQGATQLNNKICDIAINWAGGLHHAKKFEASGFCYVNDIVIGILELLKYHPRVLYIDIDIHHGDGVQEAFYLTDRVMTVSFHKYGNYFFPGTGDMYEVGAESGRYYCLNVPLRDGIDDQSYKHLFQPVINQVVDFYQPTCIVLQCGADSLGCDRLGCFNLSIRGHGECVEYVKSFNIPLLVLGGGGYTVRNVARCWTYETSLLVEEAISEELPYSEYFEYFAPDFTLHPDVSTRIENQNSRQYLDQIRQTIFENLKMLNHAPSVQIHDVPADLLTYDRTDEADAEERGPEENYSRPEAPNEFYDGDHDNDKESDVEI
Histone deacetylase 3/Nuclear receptor corepressor 2 (HDAC3/NCoR2), sequence (Q9Y618 whole entry, further chain, the tested form may be a part): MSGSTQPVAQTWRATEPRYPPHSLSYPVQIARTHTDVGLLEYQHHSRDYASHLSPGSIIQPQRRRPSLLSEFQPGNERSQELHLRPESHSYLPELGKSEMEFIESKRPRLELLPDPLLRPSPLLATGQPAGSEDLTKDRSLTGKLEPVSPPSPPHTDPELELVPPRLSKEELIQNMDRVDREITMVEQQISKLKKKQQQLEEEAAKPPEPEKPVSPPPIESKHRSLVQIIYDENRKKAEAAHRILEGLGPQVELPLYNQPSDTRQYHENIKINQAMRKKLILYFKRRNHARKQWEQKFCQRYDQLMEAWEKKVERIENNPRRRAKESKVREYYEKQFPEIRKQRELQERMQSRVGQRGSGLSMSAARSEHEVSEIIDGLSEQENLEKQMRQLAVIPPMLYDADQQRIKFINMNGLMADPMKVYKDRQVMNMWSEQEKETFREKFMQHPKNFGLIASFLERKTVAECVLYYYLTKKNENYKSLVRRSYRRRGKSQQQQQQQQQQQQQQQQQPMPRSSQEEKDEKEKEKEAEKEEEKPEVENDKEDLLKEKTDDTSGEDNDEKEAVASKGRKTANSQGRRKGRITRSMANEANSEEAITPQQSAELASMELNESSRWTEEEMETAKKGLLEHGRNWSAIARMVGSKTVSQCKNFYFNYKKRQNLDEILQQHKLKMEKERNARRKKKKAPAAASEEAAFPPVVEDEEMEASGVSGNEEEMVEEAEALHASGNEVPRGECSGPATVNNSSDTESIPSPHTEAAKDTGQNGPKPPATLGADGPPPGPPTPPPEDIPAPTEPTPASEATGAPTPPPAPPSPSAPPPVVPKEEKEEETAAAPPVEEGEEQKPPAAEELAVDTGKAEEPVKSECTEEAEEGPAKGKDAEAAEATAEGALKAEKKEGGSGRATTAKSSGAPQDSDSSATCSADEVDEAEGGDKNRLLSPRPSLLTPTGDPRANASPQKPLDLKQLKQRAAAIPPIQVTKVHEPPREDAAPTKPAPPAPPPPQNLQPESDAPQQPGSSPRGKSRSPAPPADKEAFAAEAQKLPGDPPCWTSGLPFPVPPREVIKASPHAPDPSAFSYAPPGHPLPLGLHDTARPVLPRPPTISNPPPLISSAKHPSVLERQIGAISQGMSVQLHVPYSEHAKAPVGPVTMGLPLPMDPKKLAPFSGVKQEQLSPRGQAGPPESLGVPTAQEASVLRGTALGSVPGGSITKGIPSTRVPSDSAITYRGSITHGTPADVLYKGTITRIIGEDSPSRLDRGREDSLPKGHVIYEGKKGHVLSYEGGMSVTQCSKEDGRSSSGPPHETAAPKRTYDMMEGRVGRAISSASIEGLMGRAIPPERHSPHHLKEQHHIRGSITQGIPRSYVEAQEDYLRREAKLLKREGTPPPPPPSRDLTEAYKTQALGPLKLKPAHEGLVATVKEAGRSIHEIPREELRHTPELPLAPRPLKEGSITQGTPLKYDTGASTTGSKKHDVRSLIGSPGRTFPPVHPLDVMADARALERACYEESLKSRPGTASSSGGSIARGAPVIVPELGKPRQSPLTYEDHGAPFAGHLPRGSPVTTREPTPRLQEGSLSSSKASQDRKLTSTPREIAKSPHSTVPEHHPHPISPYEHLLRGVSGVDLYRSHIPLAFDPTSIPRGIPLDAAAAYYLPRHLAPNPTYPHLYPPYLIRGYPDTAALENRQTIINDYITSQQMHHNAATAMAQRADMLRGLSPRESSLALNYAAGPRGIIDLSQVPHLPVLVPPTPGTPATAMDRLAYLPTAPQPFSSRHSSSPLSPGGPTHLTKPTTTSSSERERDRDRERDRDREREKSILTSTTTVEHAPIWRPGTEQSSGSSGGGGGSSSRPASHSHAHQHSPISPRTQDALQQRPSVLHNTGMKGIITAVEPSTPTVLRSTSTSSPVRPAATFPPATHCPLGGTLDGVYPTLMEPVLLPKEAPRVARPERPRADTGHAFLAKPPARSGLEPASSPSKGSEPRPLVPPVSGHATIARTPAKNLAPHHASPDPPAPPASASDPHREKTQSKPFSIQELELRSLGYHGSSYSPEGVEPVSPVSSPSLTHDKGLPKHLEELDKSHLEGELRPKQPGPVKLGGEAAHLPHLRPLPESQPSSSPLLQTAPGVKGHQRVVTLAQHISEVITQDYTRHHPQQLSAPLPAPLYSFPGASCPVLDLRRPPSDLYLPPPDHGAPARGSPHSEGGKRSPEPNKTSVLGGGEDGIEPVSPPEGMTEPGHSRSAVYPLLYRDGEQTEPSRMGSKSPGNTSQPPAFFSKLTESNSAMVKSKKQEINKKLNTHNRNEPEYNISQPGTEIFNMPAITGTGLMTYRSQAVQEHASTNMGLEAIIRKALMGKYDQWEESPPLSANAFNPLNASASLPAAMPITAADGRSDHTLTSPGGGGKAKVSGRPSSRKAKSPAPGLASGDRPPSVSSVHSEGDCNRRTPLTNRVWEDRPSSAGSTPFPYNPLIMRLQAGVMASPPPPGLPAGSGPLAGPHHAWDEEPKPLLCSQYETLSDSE
Histone deacetylase 2, sequence (Q92769 whole entry, the tested form may be a part): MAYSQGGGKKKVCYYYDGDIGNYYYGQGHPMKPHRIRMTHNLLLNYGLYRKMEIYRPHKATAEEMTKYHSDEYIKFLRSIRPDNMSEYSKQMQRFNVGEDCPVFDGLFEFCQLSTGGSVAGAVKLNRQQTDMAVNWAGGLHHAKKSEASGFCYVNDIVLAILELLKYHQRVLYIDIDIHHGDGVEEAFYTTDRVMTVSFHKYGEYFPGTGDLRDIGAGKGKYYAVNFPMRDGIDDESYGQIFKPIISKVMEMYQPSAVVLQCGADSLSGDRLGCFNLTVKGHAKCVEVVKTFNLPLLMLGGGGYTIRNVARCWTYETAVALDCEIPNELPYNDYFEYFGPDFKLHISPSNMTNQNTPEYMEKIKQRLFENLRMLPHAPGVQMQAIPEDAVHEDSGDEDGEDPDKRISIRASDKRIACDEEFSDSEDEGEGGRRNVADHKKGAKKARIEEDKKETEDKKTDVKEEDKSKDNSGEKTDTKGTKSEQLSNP

Usually inhibition stands for how much of the control response was suppressed. For orientation: IC50 means the concentration that inhibits the measured activity by half. As usually defined, the Tmax is the time from dosing to the highest level. `O=C(CCCCCCn1cc(-c2ncnc3[nH]ccc23)cn1)NO`: the inhibition at Histone deacetylase 9 came to 30%. Further, the IC50 is 4630 nM in the series with TAMH; 5.8 nM on Histone deacetylase 2; 3.9 nM in series [1]; 31 nM at Histone deacetylase 11; 2410 nM with PC-3. Besides, the Vd in series [2] came to 1.49 L/kg. Also, the Tmax in [3] came to 4.98 min. The Drug uptake result in the series on Plasma is “Not Active”.
